Molecules are shown by their SMILES. In all, about 330,000 compounds went through this assay and about 350 (0.11%) were called active.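 The calls were made as follows: active = activation more than six SD over the plate average, tested at 20 µM; inactive = the rest.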 Many of the other results were omitted from the sample, so actives are more common in it than they were.

The target of the assay is Apelin receptor (Homo sapiens) (UniProt P35414). Kind of assay: APJ activation via beta-arrestin recruitment – CHO-K1 cells, PathHunter beta-arrestin, luminescence, primary screen (AID 2520).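 Also: 0% = DMSO alone and 100% = apelin-13 at 10 nM.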 Conditions: at 20 µM, active compounds read high, 0% DMSO wells, 100% apelin. In short, it runs like this: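 Test system: CHO-K1 APJ beta-arrestin complementation cell line | Compound: Single test compound dose, 20 µM final, 1% DMSO | Incubation: Compound 90 min 25 °C, reagent 1 h | Measured by: beta-gal luminescence | Read-out basis: APJ–arrestin association signal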
Chain of Apelin receptor (Homo sapiens) (P35414 whole entry, looked up): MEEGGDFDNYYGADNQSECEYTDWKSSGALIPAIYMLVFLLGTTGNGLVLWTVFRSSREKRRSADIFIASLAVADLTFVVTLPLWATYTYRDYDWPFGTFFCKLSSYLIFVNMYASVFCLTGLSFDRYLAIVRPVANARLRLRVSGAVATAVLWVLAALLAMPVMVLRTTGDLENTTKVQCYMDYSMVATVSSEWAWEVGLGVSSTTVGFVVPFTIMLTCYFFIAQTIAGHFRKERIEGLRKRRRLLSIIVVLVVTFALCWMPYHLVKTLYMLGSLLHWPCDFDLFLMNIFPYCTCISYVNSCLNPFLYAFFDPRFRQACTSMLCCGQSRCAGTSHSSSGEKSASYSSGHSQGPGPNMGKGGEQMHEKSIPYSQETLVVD
On the technique in general: Activated receptors often draw arrestin, which recruitment assays turn into a signal.
In the case of `CCOC(CNC(=O)C(=O)NCC(c1ccco1)N1CCN(c2ccc(OC)cc2)CC1)OCC` (stereo unspecified), the activation was -4.81% (inactive).
With `COc1cccc(CSc2nc3nc(C)cc(C)n3n2)c1` the figure was -1.45% (inactive).
With `c1ccc(C2CCC(N3CCC(N4CCCCC4)CC3)CC2)cc1` (stereo unspecified) the figure was -3.04% (inactive); with `COc1ccc(CNS(=O)(=O)c2cc(-c3cc(C)no3)ccc2C(C)C)cc1`, 0.556% (inactive); with `CCCc1nc(N2CCN(C)CC2)c2sc(=S)n(-c3ccccc3)c2n1`, -2.45% (inactive).
As to `O=C(c1ccccc1)N1CCN(C(=O)c2cc3nc(-c4ccccc4)cc(C(F)(F)F)n3n2)CC1`, the activation is -0.488% (inactive).
With `CN(C(=O)CN1C(=O)NC(C)(CCc2ccccc2)C1=O)c1ccccc1` (stereo unspecified) the figure was -2.66% (inactive).
For the molecule `Cn1c(=O)cc(OCCCC(=O)N2CCN(c3ccccn3)CC2)c2ccccc21`, the activation was -3.56% (inactive).
Under `CCOc1cc2[nH]c(=O)n(Cc3ccc(C(=O)NCCCN4CCCC4=O)cc3)c(=O)c2cc1OCC` stands 3.97% (inactive); under `CC1=C/C(=N\OS(=O)(=O)c2ccccc2)C=CC1=O`, 40.6% (active).
With `COc1cccc2c(O)cc(=O)n(C)c12` the figure was -2.86% (inactive); with `COc1ccc(S(=O)(=O)N(CC(=O)NCc2ccco2)c2ccc(F)cc2)cc1`, -0.367% (inactive).
As to `CCn1c(-c2cccnc2Cl)nc2cc(C)c(C)cc21`, the activation was -1.12% (inactive).
With `Cc1ccnc(NC(=O)CCC(=O)N(CC(=O)NCCc2ccccc2)Cc2cccs2)c1` the figure was -3.93% (inactive).
With `CC(C)(C)Nc1c(N)c(=O)oc2ccccc12` the figure was -1.36% (inactive).
With `CN1CCN(CCCCOc2ccccc2-c2ccccc2)CC1` the figure was 3.27% (inactive); with `Cc1c(Cl)c([N+](=O)[O-])nn1Cc1ccc(C(=O)N/N=C\c2cc(Cl)ccc2O)o1`, 1.67% (inactive).
In the case of `Cc1ccc(S(=O)(=O)NCc2nc3ccccc3c(=O)n2N)cc1`, the activation is -0.607% (inactive).
Under `COc1ccccc1N(CC(=O)NC1CCCC1)C(=O)C1(C)CC(=O)N=C2C=CC(C)=CN21` (stereo unspecified) stands -0.286% (inactive).
As to `CC1(C(=O)NNC(=S)NCC2CCCO2)CC1(Cl)Cl` (stereo unspecified), the activation was -1.22% (inactive).
With `O=c1ccc(-c2ccc(S(=O)(=O)Nc3ccccc3)o2)n[nH]1` the figure was 2.43% (inactive).
With `Cc1cc(NS(=O)(=O)c2ccc(NC(=O)c3cccnc3)cc2)nc(C)n1` the figure was 1.41% (inactive); with `CC1CN(C(=O)c2ccc3c(c2)OCO3)OC(c2ccccc2)O1` (stereo unspecified), -2.94% (inactive).
Under `FC(F)(F)c1ccc(CN2C[C@@H]3C(c4ccccc4)C4(c5ccccc5)CC3(C4)[C@H]2c2ccccc2)cc1` (stereo partly specified) stands -0.566% (inactive); under `Cc1nnc(SCC(=O)NC(=O)NC2CCCC2)n1N`, -4.56% (inactive); under `Cc1ccccc1-n1nnc2c(=O)oc3ccccc3c21`, 10.2% (active).
With `O=C1C=CC(=O)N1c1ccc(N2CCCCC2)cc1`, the activation was -5.18% (inactive).
`O=C(COc1ccc(Cl)cc1)NCCSc1ccccc1`: the activation is -1.87% (inactive).
Under `O=C(C1CC(=O)N(C2CCCC2)C1)N1CCN(c2cccc(C(F)(F)F)c2)CC1` (stereo unspecified) stands 5.77% (inactive); under `CCN(CC)CCNc1nc(-c2ccc(OC(F)F)cc2)c(C)s1`, -1.98% (inactive); under `COc1ccccc1NC(=O)C1=C(C)Nc2nc3ccccc3n2C1c1cccs1` (stereo unspecified), -1.44% (inactive).
With `O=C(Nc1ccc(F)c([N+](=O)[O-])c1)C1CC(=O)N(Cc2ccccc2)C1` (stereo unspecified) the figure was -2.4% (inactive); with `O=C(NC1CCCC1)C(NS(=O)(=O)c1ccc(Br)s1)c1ccccc1` (stereo unspecified), 1.83% (inactive); with `COCn1c(C(O)c2ccccc2)cc2ccccc21` (stereo unspecified), -2.04% (inactive).
Under `COC(=O)c1ccc(COc2ccc(/C=N/NC(=O)C(=O)Nc3ccc(OC)cc3)cc2OC)o1` stands -4.37% (inactive).
With `CSc1nccc(NC(=O)c2ccc(C(C)(C)C)cc2)n1`, the activation is 1.31% (inactive).
With `CCCS(=O)(=O)N1CCN=C1SCc1cccc(F)c1` the figure was 2.13% (inactive); with `CCOc1cc2[nH]c(=S)n(CCCN3CCCC3=O)c(=O)c2cc1OCC`, 23.3% (active); with `CC(=O)N1c2ccc(S(=O)(=O)N3CCCC(C(=O)Nc4cccc(Cl)c4)C3)cc2CC1C` (stereo unspecified), -0.333% (inactive).
With `O=C1NC(c2ccccc2)=NC1(Nc1ccccn1)C(F)(F)F` (stereo unspecified) the figure was 1.8% (inactive); with `COc1ccc(C)cc1N(CC(=O)NC(C)c1ccccc1)S(C)(=O)=O` (stereo unspecified), -1.79% (inactive).
Under `NS(=O)(=O)c1ccc(CCNC(=O)COC(=O)COc2cccc(C(F)(F)F)c2)cc1` stands -3.07% (inactive); under `CC(=O)NCC(=O)N1CCC(n2nccc2NC(=O)CCCc2ccccc2)CC1`, -2.51% (inactive); under `CCOc1ccc(/C=C/C(=O)N(CC)CC(=O)NCc2cccs2)cc1OC`, 8.54% (inactive).
Regarding `CCOC(=O)C1=C(CC)OC(N)=C(C#N)C1c1ccc(F)cc1F` (stereo unspecified), the activation is -3.78% (inactive).
Under `CC1CCN(C(=O)c2ccc(S(=O)(=O)Cc3cc(F)ccc3F)c([N+](=O)[O-])c2)CC1` stands 1.51% (inactive).
Under `O=C(N/N=C/c1cccc(OCc2ccccc2)c1)c1ccc(Br)o1` stands 12% (inactive); under `C=CCOc1ccccc1NC(=O)CN1C(=O)CNC1=O`, -2.49% (inactive); under `Cc1ccc(C(=O)C(C)OC(=O)Cc2n[nH]c(=O)c3ccccc23)cc1C` (stereo unspecified), 6.72% (inactive).
Under `O=[N+]([O-])c1cc(Cl)cc(/C=N/NC(=S)Nc2cc(S(=O)(=O)N3CCOCC3)ccc2Cl)c1O` stands -5.98% (inactive); under `CC(C(=O)Nc1ccc(F)c(F)c1F)N1CCCCCC1` (stereo unspecified), -3.77% (inactive); under `Cc1cccc2cc(CN(Cc3cccs3)C(=S)NCc3ccco3)c(=O)[nH]c12`, -1.92% (inactive).
With `CC1(C)NC(=O)N(CC(=O)N2CCN(S(=O)(=O)c3ccccc3F)CC2)C1=O`, the activation was -2.41% (inactive).
Consider `Cc1[nH]c(C)c(S(=O)(=O)N2CCN(c3cccc(C(F)(F)F)c3)CC2)c1C(=O)N1CCCC1`, for which the activation was 0.662% (inactive).
With `COc1ccc(NC(=O)CC(NC(C)c2ccccc2)C(=O)O)cc1` (stereo unspecified) the figure was -1.25% (inactive).
Under `CN(CC(=O)NCCc1ccc(S(N)(=O)=O)cc1)CC(=O)Nc1ccc(Cl)cc1` stands -2.04% (inactive); under `COC(=O)Cc1cnc(NC(=O)CSc2nc(C(C)C)cc(=O)[nH]2)s1`, -1.9% (inactive); under `N#CC1=C(N)N(c2ccc(F)cc2)C(=O)C1`, -4.08% (inactive).
Under `Cc1cc(C)nc(NC2=NCC(=O)N2c2ccc(Cl)cc2)n1` stands -2.04% (inactive); under `O=S(=O)(/C=C/c1ccccc1)N1CCNCC1`, -1.77% (inactive).
As to `COC(=O)c1ccc(NC(=O)CSc2nnc(C3CC3)n2C)cc1`, the activation was -3.11% (inactive).
Under `Cc1ccnc(NS(=O)(=O)c2ccc(NC(=O)c3ccc(S(=O)(=O)N(C)C)cc3)cc2)n1` stands -2.66% (inactive); under `Cc1cc(C(=O)NCCc2ccc(Cl)cc2)c(C)o1`, 7.66% (inactive); under `Cc1cc(C)nc(SCc2nnc(SCC(=O)Nc3ncc(C)s3)n2Cc2ccco2)n1`, -3.79% (inactive).
Turning to `Cn1c(CC(=O)Nc2ccc(F)cc2)nnc1SCC(=O)NC1CCCCC1`, the activation was -3.67% (inactive).
With `CN(C)/C=C(\C#N)C(=O)c1cccnc1Oc1cccc(F)c1` the figure was -4.09% (inactive); with `CCCCN(CC)C(=O)CN(C)S(=O)(=O)c1cccc2nsnc12`, -2.83% (inactive); with `CN(CCc1ccccn1)C(=O)c1ccc(OC2CCN(Cc3ccccn3)CC2)cc1`, -8.78% (inactive).
With `Cc1nc(N2CCOCC2)nc2c1CCCC2` the figure was 0.237% (inactive); with `C=CCOc1ccc(C2/C(=C(\O)c3c(C)[nH]c(C(=O)OC)c3C)C(=O)C(=O)N2CCN(C)C)cc1` (stereo unspecified), -0.14% (inactive).
With `COc1cccc(N(CC(=O)NC2CCCC2)C(=O)Cn2nnc(-c3ccc(C)cc3)n2)c1` the figure was 0.507% (inactive); with `CCOC(=O)C1C(c2ccc(OC)c(OC)c2)c2c([nH][nH]c2=O)CC1(C)O` (stereo unspecified), 0.0386% (inactive).
Turning to `COc1ccc(N(CCC#N)S(=O)(=O)c2ccc(Cl)cc2)cc1`, the activation is -5.53% (inactive).
With `CC(=O)c1ccc(OCC(O)CN2CCN(S(=O)(=O)c3cccc(Br)c3)CC2)cc1` (stereo unspecified) the figure was -1.5% (inactive); with `CCc1ccc(CN2C(=O)c3ccccc3C2C(=O)NCC2CCCO2)cc1` (stereo unspecified), 1.09% (inactive); with `CN1CCN(CC#CCC2(O)c3ccccc3-c3ccccc32)CC1`, -0.677% (inactive).
Under `O=C(COC(=O)C12CC3CC(CC(O)(C3)C1)C2)NC12CC3CC(CC(C3)C1)C2` stands -1.34% (inactive).
With `CCN1CCN(C(C(=O)NC2CCCC2)c2cc3c(cc2[N+](=O)[O-])OCO3)CC1` (stereo unspecified) the figure was 9.21% (inactive); with `CCOc1cc2[nH]c(=S)n(CCN3CCCCC3C)c(=O)c2cc1OCC` (stereo unspecified), 7.97% (inactive).
With `CC(=O)Nc1ccc(NC(=O)C(C)n2c3ccccc3c3nc(=O)cc(C)n32)cc1` (stereo unspecified), the activation is -3.18% (inactive).
Under `COc1ccccc1Oc1ccc(N2CC(C(=O)OCC(=O)c3ccc(F)cc3)CC2=O)cc1` (stereo unspecified) stands -2.79% (inactive).
For `O=C(Nc1nnc(C2CC2)s1)C1=NN(C2CCS(=O)(=O)C2)C(=O)CC1` (stereo unspecified), the activation is -2.11% (inactive).
Under `O=C(OCC(=O)c1cccs1)c1ccc([N+](=O)[O-])o1` stands 3.99% (inactive); under `O=C(Nc1cccc([N+](=O)[O-])c1)N1CCc2ccccc2C1`, -0.709% (inactive); under `COc1ccc(C(=O)ON=C2c3ccccc3-c3ccccc32)cc1OC`, -1.57% (inactive).
For the molecule `Cn1ccnc1-c1nnn(-c2ccc(F)cc2)n1`, the activation is -4.89% (inactive).
With `CC(NC(=O)c1ccc(Cl)cc1)C(=O)N1CCCCC1` (stereo unspecified) the figure was 0.246% (inactive); with `Cc1ccc(C)c(NC(=O)NNC(=O)c2ccc3ccccc3c2O)c1`, 10% (inactive).
`CCN1C(=O)c2cccc3c(N)ccc1c23`: the activation was 24% (active).
With `O=C(O)Cc1ccc(NC(=O)C2CCCCC2C(=O)O)cc1` (stereo unspecified) the figure was -3.2% (inactive); with `CCC(=O)Nc1c(C)n[nH]c1C`, -0.823% (inactive).

For the origin of these results see PubChem BioAssay AID2520 (Sanford-Burnham Center for Chemical Genomics, 2010).
